In ChEMBL document CHEMBL1150929, “Synthesis and cytotoxic activity of pyranocoumarins of the seselin and xanthyletin series” (J Nat Prod, 1998):
The source made the active and inactive calls. The calls are words filed in the database; no cut-off is given here.

Tests used:
[1] = system: L1210; assay: Cytotoxicity against mouse L1210 cells after 48 hrs by […] assay; format: functional, cell-based; details: L1210, 48 h
In short: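 L1210 cells grown in RPMI 1640 plus 10% fetal calf serum, 2 mM L-glutamine, penicillin/streptomycin, 10 mM HEPES (pH 7.4); exposed 48 h to nine serial drug dilutions in triplicate; microculture tetrazolium read-out; IC50 = concentration halving optical density versus untreated controls; mean of 2 independent experiments.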

[2] = system: L1210; assay: Cell cycle arrest in mouse L1210 cells by accumulation at G1 phase after 21 hrs by flow cytometry; format: functional, cell-based

| Structure (SMILES) | IC50 [1] | Activity [2] |
| --- | --- | --- |
| CC(=O)O[C@H]1c2c(ccc3ccc(=O)oc23)OC(C)(C)[C@H]1OC(C)=O (racemic) | > 100 µM |  |
| CC(=O)O[C@H]1c2c(ccc3ccc(=O)oc23)OC(C)(C)[C@@H]1Br (racemic) | 60.3 µM |  |
| CC1(C)Oc2cc3oc(=O)ccc3cc2[C@@H](O)[C@@H]1Br (racemic) | > 100 µM |  |
| CC(=O)O[C@@H]1c2cc3ccc(=O)oc3cc2OC(C)(C)[C@@H]1OC(C)=O (racemic) | > 100 µM |  |
| CC1(C)Oc2cc3oc(=O)ccc3cc2[C@@H](O)[C@H]1O (racemic) | > 100 µM |  |
| CC(=O)OC1CC(C)(C)Oc2cc3oc(=O)ccc3cc21 (racemic) | 5 µM | inactive |
| CC1(C)CC(OC(=O)c2ccccc2)c2c(ccc3ccc(=O)oc23)O1 (racemic) | 30.9 µM |  |
| CC1(C)CC(OC(=O)c2ccccc2)c2cc3ccc(=O)oc3cc2O1 (racemic) | 90.1 µM |  |
| CC1(C)CC(OC(=O)NCCCl)c2c(ccc3ccc(=O)oc23)O1 (racemic) | 67.2 µM |  |
| CC1(C)Oc2ccc3ccc(=O)oc3c2[C@H](OC(=O)c2ccccc2)[C@H]1Br (racemic) | 10.3 µM |  |
| CC1(C)Oc2ccc3ccc(=O)oc3c2[C@H](O)[C@@H]1O (racemic) | > 100 µM |  |
| CC(=O)O[C@@H]1c2cc3ccc(=O)oc3cc2OC(C)(C)[C@H]1Br (racemic) | > 100 µM |  |
| CC1(C)CC(O)c2cc3ccc(=O)oc3cc2O1 (racemic) | 6.5 µM | inactive |
| CC1(C)CC(O)c2c(ccc3ccc(=O)oc23)O1 (racemic) | 0.9 µM | inactive |
| CC(=O)OC1CC(C)(C)Oc2ccc3ccc(=O)oc3c21 (racemic) | 24.7 µM |  |
| CC1(C)Oc2ccc3ccc(=O)oc3c2[C@H](O)[C@H]1Br (racemic) | > 100 µM |  |
| CC1(C)Oc2cc3oc(=O)ccc3cc2[C@@H](OC(=O)c2ccccc2)[C@@H]1Br (racemic) | 36.5 µM |  |
